Measurements published in ChEMBL document CHEMBL3872252, “New bithiazolyl hydrazones: Novel synthesis, characterization and antitubercular evaluation” (Bioorg Med Chem Lett, 2017).
Converted amounts (≈) assume the structure as drawn.

Key:
Staphylococcus aureus [1] = experiment: Growth inhibition of Staphylococcus aureus at 10 ug/ml; format: functional; details: read-out: GI
Bacillus subtilis [2] = experiment: Growth inhibition of Bacillus subtilis at 10 ug/ml; format: functional; details: read-out: GI
Bacillus subtilis [3] = experiment: Growth inhibition of Bacillus subtilis at 3 ug/ml; format: functional; details: read-out: GI
Method in brief: (§1)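 Screened against Gram-negative E. coli and P. aeruginosa and Gram-positive S. aureus and B. subtilis. Compound was tested at 3 µg/ml, and the read-out is percent growth inhibition.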

[4] = Antitubercular activity against Mycobacterium tuberculosis H37Ra ATCC 25177 active stage infected in human THP1 cells measured on day 8 by nitrate reductase assay; format: functional, THP-1; details: ATCC 25177, 192 h
Pseudomonas aeruginosa [5] = experiment: Growth inhibition of Pseudomonas aeruginosa at 10 ug/ml; format: functional; details: read-out: GI
Bacillus subtilis [6] = experiment: Growth inhibition of Bacillus subtilis at 30 ug/ml; format: functional; details: read-out: GI
[7] = Selectivity index, ratio of GI50 for human HCT116 cells to MIC90 for Mycobacterium bovis BCG ATCC 35743 active stage; format: toxicity, cell-based, HCT-116; details: read-out: Selectivity Index
Method in brief: (§2)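 Cytotoxicity was measured on human MCF-7, HCT116 and THP-1 cells by MTT assay, with paclitaxel as reference. GI50 is the concentration inhibiting 50% of cell growth. The selectivity index is GI50 for the given cell line divided by MIC90 for the given mycobacterial strain and stage.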

[8] = Selectivity index, ratio of GI50 for human HCT116 cells to MIC90 for Mycobacterium tuberculosis H37Ra ATCC 25177 dormant stage; format: toxicity, cell-based, HCT-116; details: read-out: Selectivity Index
Method in brief: (§3)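 Cytotoxicity was measured on human MCF-7, HCT116 and THP-1 cells by MTT assay, with paclitaxel as reference. The selectivity index is GI50 for the given cell line divided by MIC90 for the given mycobacterial strain and stage.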

[9] = Selectivity index, ratio of GI50 for human MCF7 cells to MIC90 for Mycobacterium bovis BCG ATCC 35743 dormant stage; format: toxicity, cell-based; details: read-out: Selectivity Index; method in brief: as §3
[10] = Selectivity index, ratio of GI50 for human THP1 cells to MIC90 for Mycobacterium bovis BCG ATCC 35743 active stage; format: toxicity, cell-based, THP-1; details: read-out: Selectivity Index; method in brief: as §2
[11] = Selectivity index, ratio of GI50 for human HCT116 cells to MIC90 for Mycobacterium tuberculosis H37Ra ATCC 25177 active stage; format: toxicity, cell-based, HCT-116; details: read-out: Selectivity Index; method in brief: as §2
Pseudomonas aeruginosa [12] = experiment: Growth inhibition of Pseudomonas aeruginosa at 3 ug/ml; format: functional; details: read-out: GI; method in brief: as §1
Staphylococcus aureus [13] = experiment: Growth inhibition of Staphylococcus aureus at 30 ug/ml; format: functional; details: read-out: GI
Pseudomonas aeruginosa [14] = experiment: Growth inhibition of Pseudomonas aeruginosa at 30 ug/ml; format: functional; details: read-out: GI
[15] = Selectivity index, ratio of GI50 for human THP1 cells to MIC90 for Mycobacterium tuberculosis H37Ra ATCC 25177 dormant stage; format: toxicity, cell-based, THP-1; details: read-out: Selectivity Index; method in brief: as §3
[16] = Antitubercular activity against Mycobacterium tuberculosis H37Ra ATCC 25177 dormant stage measured on day 12 by XTT reduction menadione based two-fold dilution assay; format: functional; details: ATCC 25177, 288 h
Method in brief: (§4)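 M. tuberculosis H37Ra ATCC 25177 was exposed to 0.7–100 μg/mL in two-fold steps (0.7, 1.5, 3.1 … 100). Active stage was read after 8 days and dormant stage after 12 days of incubation. Inhibition was read by XTT reduction menadione assay (XRMA), absorbance 470 nm. MIC90 is the concentration giving ≥90% inhibition (µg/mL).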

[17] = Antitubercular activity against Mycobacterium bovis BCG ATCC 35743 dormant stage measured on day 12 by nitrate reductase based two-fold dilution assay; format: functional, Mycobacterium bovis BCG str. ATCC 35743; details: Mycobacterium tuberculosis variant bovis BCG, ATCC 35743, 288 h
[18] = Cytotoxicity against human HCT116 cells by MTT assay; format: toxicity, cell-based, HCT-116; details: for GI50: HCT116 cells; for GI90: hct-116
Escherichia coli [19] = experiment: Growth inhibition of Escherichia coli at 30 ug/ml; format: functional; details: read-out: GI
Escherichia coli [20] = experiment: Growth inhibition of Escherichia coli at 3 ug/ml; format: functional; details: read-out: GI; method in brief: as §1
[21] = Cytotoxicity against human MCF7 cells by MTT assay; format: toxicity, cell-based; details: for GI50: MCF7 cells; for GI90: mcf7
[22] = Selectivity index, ratio of GI50 for human THP1 cells to MIC90 for Mycobacterium tuberculosis H37Ra ATCC 25177 active stage; format: toxicity, cell-based, THP-1; details: read-out: Selectivity Index; method in brief: as §2
[23] = Selectivity index, ratio of GI50 for human HCT116 cells to MIC90 for Mycobacterium bovis BCG ATCC 35743 dormant stage; format: toxicity, cell-based, HCT-116; details: read-out: Selectivity Index; method in brief: as §3
[24] = Cytotoxicity against human THP1 cells by MTT assay; format: toxicity, cell-based, THP-1; details: for GI50: THP1 cells; for GI90: thp-1
Staphylococcus aureus [25] = experiment: Growth inhibition of Staphylococcus aureus at 3 ug/ml; format: functional; details: read-out: GI; method in brief: as §1
[26] = Selectivity index, ratio of GI50 for human MCF7 cells to MIC90 for Mycobacterium tuberculosis H37Ra ATCC 25177 dormant stage; format: toxicity, cell-based; details: read-out: Selectivity Index; method in brief: as §3
[27] = Antitubercular activity against Mycobacterium tuberculosis H37Ra ATCC 25177 dormant stage infected in human THP1 cells measured on day 12 by nitrate reductase assay; format: functional, THP-1; details: ATCC 25177, 288 h
[28] = Selectivity index, ratio of GI50 for human MCF7 cells to MIC90 for Mycobacterium tuberculosis H37Ra ATCC 25177 active stage; format: toxicity, cell-based; details: read-out: Selectivity Index; method in brief: as §2
[29] = Antitubercular activity against Mycobacterium tuberculosis H37Ra ATCC 25177 active stage measured on day 8 by XTT reduction menadione based two-fold dilution assay; format: functional; details: ATCC 25177, 192 h; method in brief: as §4
[30] = Antitubercular activity against Mycobacterium bovis BCG ATCC 35743 active stage measured on day 8 by nitrate reductase based two-fold dilution assay; format: functional, Mycobacterium bovis BCG str. ATCC 35743; details: Mycobacterium tuberculosis variant bovis BCG, ATCC 35743, 192 h
[31] = Selectivity index, ratio of GI50 for human MCF7 cells to MIC90 for Mycobacterium bovis BCG ATCC 35743 active stage; format: toxicity, cell-based; details: read-out: Selectivity Index; method in brief: as §2
Escherichia coli [32] = experiment: Growth inhibition of Escherichia coli at 10 ug/ml; format: functional; details: read-out: GI
[33] = Selectivity index, ratio of GI50 for human THP1 cells to MIC90 for Mycobacterium bovis BCG ATCC 35743 dormant stage; format: toxicity, cell-based, THP-1; details: read-out: Selectivity Index; method in brief: as §3

SMILES | inhibition of growth at 10 µg/mL (Staphylococcus aureus [1]) [%] | inhibition of growth at 10 µg/mL (Bacillus subtilis [2]) [%] | inhibition of growth at 3 µg/mL (Bacillus subtilis [3]) [%] | MIC90 [4] [µg/mL] | inhibition of growth at 10 µg/mL (Pseudomonas aeruginosa [5]) [%] | inhibition of growth at 30 µg/mL (Bacillus subtilis [6]) [%] | selectivity ratio [7] | selectivity ratio [8] | selectivity ratio [9] | selectivity ratio [10] | selectivity ratio [11] | inhibition of growth at 3 µg/mL (Pseudomonas aeruginosa [12]) [%] | inhibition of growth at 30 µg/mL (Staphylococcus aureus [13]) [%] | inhibition of growth at 30 µg/mL (Pseudomonas aeruginosa [14]) [%] | selectivity ratio [15] | IC50 [16] [µg/mL] | MIC90 [16] [µg/mL] | IC50 [17] [µg/mL] | MIC90 [17] [µg/mL] | GI50 [18] [µg/mL] | also measured
C/C(=N\Nc1nc(-c2ccc(C)cc2)cs1)c1sc(C)nc1C | 82.4 | 81 | 76.9 | 74.3 (≈ 217 µM) | 83.5 | 69.9 | 1 | 2 | 10 | 1 | 1 | 79.6 | 72 | 72.8 | 2 | 8.35 (≈ 24.4 µM) | 65.8 (≈ 192 µM) | 9.67 (≈ 28.2 µM) | 83.2 (≈ 243 µM) | > 100 | GI90 [18]: > 100 µg/mL; inhibition of growth at 30 µg/mL (Escherichia coli [19]): 73.7%; inhibition of growth at 3 µg/mL (Escherichia coli [20]): 79.8%; GI50 [21]: > 100 µg/mL; GI90 [21]: > 100 µg/mL; selectivity ratio [22]: 1; selectivity ratio [23]: 10; GI50 [24]: > 100 µg/mL; GI90 [24]: > 100 µg/mL; inhibition of growth at 3 µg/mL (Staphylococcus aureus [25]): 78.6%; selectivity ratio [26]: 2; MIC90 [27]: 82.8 µg/mL (≈ 242 µM); selectivity ratio [28]: 1; IC50 [29]: 11.1 µg/mL (≈ 32.3 µM); MIC90 [29]: > 100 µg/mL; IC50 [30]: 17.9 µg/mL (≈ 52.4 µM); MIC90 [30]: 54.8 µg/mL (≈ 160 µM); selectivity ratio [31]: 1; inhibition of growth at 10 µg/mL (Escherichia coli [32]): 83.3%; selectivity ratio [33]: 10
COc1ccc(-c2csc(N/N=C(\C)c3sc(C)nc3C)n2)cc1 | 72.7 | 70.6 | 70.7 | 48.2 (≈ 135 µM) | 73.5 | 64.7 | 1 | 5 | 12 | 1 | 1 | 73.6 | 67.2 | 67.8 | 5 | 1.24 (≈ 3.46 µM) | 20.5 (≈ 57.2 µM) | 8.41 (≈ 23.5 µM) | 24 (≈ 67.1 µM) | > 100 | GI90 [18]: > 100 µg/mL; inhibition of growth at 30 µg/mL (Escherichia coli [19]): 69.2%; inhibition of growth at 3 µg/mL (Escherichia coli [20]): 74.4%; GI50 [21]: > 100 µg/mL; GI90 [21]: > 100 µg/mL; selectivity ratio [22]: 1; selectivity ratio [23]: 12; GI50 [24]: > 100 µg/mL; GI90 [24]: > 100 µg/mL; inhibition of growth at 3 µg/mL (Staphylococcus aureus [25]): 72.8%; selectivity ratio [26]: 5; MIC90 [27]: 46.2 µg/mL (≈ 129 µM); selectivity ratio [28]: 1; IC50 [29]: 0.88 µg/mL (≈ 2.45 µM); MIC90 [29]: 74.1 µg/mL (≈ 207 µM); IC50 [30]: 7.37 µg/mL (≈ 20.6 µM); MIC90 [30]: 67.3 µg/mL (≈ 188 µM); selectivity ratio [31]: 1; inhibition of growth at 10 µg/mL (Escherichia coli [32]): 74.3%; selectivity ratio [33]: 12
